Assay results taken from ChEMBL document CHEMBL1145803, “Characterization of a series of 3-amino-2-phenylpropene derivatives as novel bovine chromaffin vesicular monoamine transporter inhibitors” (J Med Chem, 2003).

Legend:
[1] = target: Synaptic vesicular amine transporter (Bos taurus, UniProt Q27963); experiment: Inhibitory constant for dopamine uptake into resealed bovine chromaffin granule ghosts through the vesicular monoamine transporter
Procedure, shortened: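 Resealed bovine chromaffin granule ghosts (20 mM Tris phosphate, 100 mM KCl, 150 mM sucrose, 10 mM fumarate, 100 µg/mL catalase, no ascorbate, pH 7.0; Ficoll/sucrose purified) preincubated 10 min at 30 °C in 0.3 M sucrose, 10 mM HEPES, 5 mM Mg-ATP, 5 mM MgSO4, catalase. Inhibitor (0 or 200 µM) added 2 min, then DA at six concentrations. Pellet catecholamines by HPLC-EC; Ki from competitive inhibition fit.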

[2] = target: Synaptic vesicular amine transporter (Bos taurus) (UniProt Q27963); experiment: Km DA/Ki ratio was determined by different ghost preparations
Procedure, shortened: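 Ratio of Km for dopamine to Ki, each measured on the same ghost preparation in the dopamine uptake competitive-inhibition kinetics; used to normalize Km variation between ghost preparations.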

Chain of Synaptic vesicular amine transporter (Bos taurus) (Q27963 whole entry): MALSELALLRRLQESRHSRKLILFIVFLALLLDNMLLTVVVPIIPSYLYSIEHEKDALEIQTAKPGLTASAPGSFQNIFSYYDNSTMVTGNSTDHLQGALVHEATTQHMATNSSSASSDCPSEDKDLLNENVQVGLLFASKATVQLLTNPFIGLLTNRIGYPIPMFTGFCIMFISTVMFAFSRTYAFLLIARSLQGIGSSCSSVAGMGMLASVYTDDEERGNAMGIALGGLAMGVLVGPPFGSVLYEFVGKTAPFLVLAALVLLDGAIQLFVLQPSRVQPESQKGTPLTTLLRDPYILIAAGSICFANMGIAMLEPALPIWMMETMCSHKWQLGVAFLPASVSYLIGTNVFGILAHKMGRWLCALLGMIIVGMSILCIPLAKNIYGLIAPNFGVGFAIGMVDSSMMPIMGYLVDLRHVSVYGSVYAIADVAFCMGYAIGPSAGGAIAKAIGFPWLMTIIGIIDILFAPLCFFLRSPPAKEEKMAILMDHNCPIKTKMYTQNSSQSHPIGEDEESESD
Chain of Synaptic vesicular amine transporter (Q27963 whole entry): as above

Row | Structure (SMILES) | Ki [1] [µM] | Ratio [2]
1 | NC/C(=C\Br)c1ccc(O)cc1 | 50 | 0.46
2 | C=C(c1ccccc1)C(C)N (configuration not stated) | 78.4 | 0.41
3 | C=C(CN)c1ccc(F)cc1 | 42.3 | 0.8
4 | C=C(CN)c1ccc(Br)cc1 | 17.7 | 1.79
5 | C=C(CN(CC)CC)c1ccc(O)cc1 | 202 | 0.15
6 | C=C(CNC)c1ccc(O)cc1 | 93.7 | 0.39
7 | C=C(CN)c1ccc(O)cc1 | 15.5 | 1.52
8 | C=C(CN)c1ccc(I)cc1 | 12.9 | 2.96
9 | C=C(c1ccc(O)cc1)C(C)N(CC)CC (configuration not stated) | 207 | 0.15
10 | C=C(C[n+]1ccccc1)c1ccccc1 | 241 | 0.12

Further lines, results first:

Row | Ki [1] [µM] | Ratio [2] | Structure (SMILES)
11 | 102 | 0.33 | C=C(CN)c1ccc(OC)cc1
12 | 40.3 | 0.57 | C=C(CN)c1ccccc1
13 | 16.7 | 1.4 | C=C(CN)c1cccc(O)c1
14 | 55.9 | 0.59 | C=C(CN)c1ccc(C)cc1
15 | 30.2 | 0.76 | C=C(CN)c1cccc(OC)c1
16 | 18 | 1.76 | C=C(CN)c1ccc(Cl)cc1
